System: Fibroblast
Experiment: Multiplex assay against human fibroblast
Assay type: toxicity, cell-based
In short: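 At seeding, live cells were stained with Hoechst33342, BioTracker Green Microtubule Cytoskeleton Dye, MitoTracker Red and Annexin V Alexa Fluor 680. After compound addition they were imaged on a CQ1 microscope at 37°C and 5% CO2, and CellPathfinder machine-learning gating sorted them into Hoechst high-intensity objects or normal cells, with normal cells further split into healthy, pyknosed or fragmented nuclei and pyknosed cells into mitotic or apoptotic. Tubulin, mitochondrial-mass and membrane-permeability phenotypes are given as per cents of cells with healthy nuclei.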

[1] = 12 h, 1 µM, compound concentration 1 uM, replicate 1
[2] = 12 h, 1 µM, compound concentration 1 uM, replicate 2
[3] = 12 h, 10 µM, compound concentration 10 uM, replicate 1
[4] = 12 h, 10 µM, compound concentration 10 uM, replicate 2
[5] = 24 h, 1 µM, compound concentration 1 uM, replicate 1
[6] = 24 h, 1 µM, compound concentration 1 uM, replicate 2
[7] = 24 h, 10 µM, compound concentration 10 uM, replicate 1
[8] = 24 h, 10 µM, compound concentration 10 uM, replicate 2
[9] = 48 h, 1 µM, compound concentration 1 uM, replicate 1
[10] = 48 h, 1 µM, compound concentration 1 uM, replicate 2
[11] = 48 h, 10 µM, compound concentration 10 uM, replicate 1
[12] = 48 h, 10 µM, compound concentration 10 uM, replicate 2

## c1cn2cc(-c3ccc4cn[nH]c4c3)nc(Nc3ccc(N4CCOCC4)cc3)c2n1 [ENTOSPLETINIB]
[1]
  Population Apoptotic (%): 60%
  Population Fragmented Nuclei (%): 23%
  Population Healthy Nuclei (%): 36%
  Population Hoechst High Intensity Objects (%): 14%
  Population Membrane Permeable-Phenotype (%): 20%
  Population Mitochondria Different-Phenotype (%): 12%
  Population Mitotic Cells (%): 39%
  Population Normal (%): 85%
  Population Pyknosed Nuclei (%): 40%
  Population Tubulin-Different-Phenotype (%): 52%
  Total Cell Count: 81
[2]
  Population Apoptotic (%): 40%
  Population Fragmented Nuclei (%): 16%
  Population Healthy Nuclei (%): 73%
  Population Hoechst High Intensity Objects (%): 5%
  Population Membrane Permeable-Phenotype (%): 10%
  Population Mitochondria Different-Phenotype (%): 23%
  Population Mitotic Cells (%): 60%
  Population Normal (%): 94%
  Population Pyknosed Nuclei (%): 9%
  Population Tubulin-Different-Phenotype (%): 25%
  Total Cell Count: 59
[3]
  Population Apoptotic (%): 51%
  Population Fragmented Nuclei (%): 24%
  Population Healthy Nuclei (%): 3%
  Population Hoechst High Intensity Objects (%): 41%
  Population Membrane Permeable-Phenotype (%): 14%
  Population Mitochondria Different-Phenotype (%): 4%
  Population Mitotic Cells (%): 48%
  Population Normal (%): 58%
  Population Pyknosed Nuclei (%): 72%
  Population Tubulin-Different-Phenotype (%): 23%
  Total Cell Count: 1163
[4]
  Population Apoptotic (%): 92%
  Population Fragmented Nuclei (%): 30%
  Population Healthy Nuclei (%): 2%
  Population Hoechst High Intensity Objects (%): 25%
  Population Membrane Permeable-Phenotype (%): 21%
  Population Mitochondria Different-Phenotype (%): 82%
  Population Mitotic Cells (%): 7%
  Population Normal (%): 74%
  Population Pyknosed Nuclei (%): 67%
  Population Tubulin-Different-Phenotype (%): 78%
  Total Cell Count: 56
[5]
  Population Apoptotic (%): 60%
  Population Fragmented Nuclei (%): 25%
  Population Healthy Nuclei (%): 57%
  Population Hoechst High Intensity Objects (%): 11%
  Population Membrane Permeable-Phenotype (%): 23%
  Population Mitochondria Different-Phenotype (%): 7%
  Population Mitotic Cells (%): 40%
  Population Normal (%): 88%
  Population Pyknosed Nuclei (%): 16%
  Population Tubulin-Different-Phenotype (%): 51%
  Total Cell Count: 102
[6]
  Population Apoptotic (%): 14%
  Population Fragmented Nuclei (%): 14%
  Population Healthy Nuclei (%): 74%
  Population Hoechst High Intensity Objects (%): 4%
  Population Membrane Permeable-Phenotype (%): 17%
  Population Mitochondria Different-Phenotype (%): 15%
  Population Mitotic Cells (%): 85%
  Population Normal (%): 95%
  Population Pyknosed Nuclei (%): 11%
  Population Tubulin-Different-Phenotype (%): 21%
  Total Cell Count: 78
[7]
  Population Apoptotic (%): 48%
  Population Fragmented Nuclei (%): 22%
  Population Healthy Nuclei (%): 3%
  Population Hoechst High Intensity Objects (%): 44%
  Population Membrane Permeable-Phenotype (%): 23%
  Population Mitochondria Different-Phenotype (%): 4%
  Population Mitotic Cells (%): 51%
  Population Normal (%): 55%
  Population Pyknosed Nuclei (%): 74%
  Population Tubulin-Different-Phenotype (%): 47%
  Total Cell Count: 1126
[8]
  Population Apoptotic (%): 89%
  Population Fragmented Nuclei (%): 33%
  Population Healthy Nuclei (%): 2%
  Population Hoechst High Intensity Objects (%): 26%
  Population Membrane Permeable-Phenotype (%): 8%
  Population Mitochondria Different-Phenotype (%): 36%
  Population Mitotic Cells (%): 10%
  Population Normal (%): 73%
  Population Pyknosed Nuclei (%): 64%
  Population Tubulin-Different-Phenotype (%): 20%
  Total Cell Count: 65
[9]
  Population Apoptotic (%): 75%
  Population Fragmented Nuclei (%): 29%
  Population Healthy Nuclei (%): 65%
  Population Hoechst High Intensity Objects (%): 15%
  Population Membrane Permeable-Phenotype (%): 18%
  Population Mitochondria Different-Phenotype (%): 6%
  Population Mitotic Cells (%): 25%
  Population Normal (%): 84%
  Population Pyknosed Nuclei (%): 4%
  Population Tubulin-Different-Phenotype (%): 39%
  Total Cell Count: 104
[10]
  Population Apoptotic (%): 33%
  Population Fragmented Nuclei (%): 28%
  Population Healthy Nuclei (%): 68%
  Population Hoechst High Intensity Objects (%): 11%
  Population Membrane Permeable-Phenotype (%): 9%
  Population Mitochondria Different-Phenotype (%): 1%
  Population Mitotic Cells (%): 66%
  Population Normal (%): 88%
  Population Pyknosed Nuclei (%): 2%
  Population Tubulin-Different-Phenotype (%): 50%
  Total Cell Count: 116
[11]
  Population Apoptotic (%): 43%
  Population Fragmented Nuclei (%): 14%
  Population Healthy Nuclei (%): 4%
  Population Hoechst High Intensity Objects (%): 47%
  Population Membrane Permeable-Phenotype (%): 14%
  Population Mitochondria Different-Phenotype (%): 0%
  Population Mitotic Cells (%): 56%
  Population Normal (%): 52%
  Population Pyknosed Nuclei (%): 80%
  Population Tubulin-Different-Phenotype (%): 17%
  Total Cell Count: 1093
[12]
  Population Apoptotic (%): 82%
  Population Fragmented Nuclei (%): 24%
  Population Healthy Nuclei (%): 6%
  Population Hoechst High Intensity Objects (%): 64%
  Population Membrane Permeable-Phenotype (%): 12%
  Population Mitochondria Different-Phenotype (%): 12%
  Population Mitotic Cells (%): 17%
  Population Normal (%): 35%
  Population Pyknosed Nuclei (%): 69%
  Population Tubulin-Different-Phenotype (%): 46%
  Total Cell Count: 1794

Reference: ChEMBL document CHEMBL4689842, “EUbOPEN Chemogenomics Library wave 1” (2021)
